Laboratory results: ChEMBL document CHEMBL1135185, “Synthesis and PTP1B inhibition of 1,2-naphthoquinone derivatives as potent anti-diabetic agents” (Bioorg Med Chem Lett, 2002)
Values belong to the compound of their own block, whether it stands above or below them. The source made the active and inactive calls. No cut-off for these calls is given here.

What was measured:
[1] = target: T1, Tyrosine-protein phosphatase non-receptor type 1 (Homo sapiens, UniProt P18031); assay: Inhibition of human Protein-tyrosine phosphatase 1B (PTP1B) using fluorescein diphosphate (FDP)
T1 sequence (P18031 whole entry): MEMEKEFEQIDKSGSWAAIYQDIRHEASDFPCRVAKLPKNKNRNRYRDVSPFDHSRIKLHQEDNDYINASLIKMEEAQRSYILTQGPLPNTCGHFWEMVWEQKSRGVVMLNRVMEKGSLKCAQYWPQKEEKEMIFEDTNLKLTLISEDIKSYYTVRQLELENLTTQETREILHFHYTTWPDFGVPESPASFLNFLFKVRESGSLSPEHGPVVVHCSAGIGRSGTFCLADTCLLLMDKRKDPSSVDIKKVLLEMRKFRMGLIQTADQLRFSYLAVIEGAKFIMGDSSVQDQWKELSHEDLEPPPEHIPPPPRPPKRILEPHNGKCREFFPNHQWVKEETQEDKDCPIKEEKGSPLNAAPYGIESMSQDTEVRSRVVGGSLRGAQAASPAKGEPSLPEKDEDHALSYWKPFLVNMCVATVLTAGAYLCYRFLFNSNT
Procedure, shortened: (§1)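 Recombinant human PTP1B enzyme, fluorescein diphosphate (FDP) as substrate. Enzyme activity was followed by fluorescence measurement. IC50 values were obtained by direct regression curve analysis.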

[2] = target: T1, Tyrosine-protein phosphatase non-receptor type 1; assay: In vitro inhibitory activity against recombinant human protein-tyrosine phosphatase 1B (PTP1B) using fluorescein diphosphate (FDP) as a substrate; procedure, shortened: as §1
[3] = target: T1, Tyrosine-protein phosphatase non-receptor type 1; assay: In vitro inhibitory activity against recombinant human protein-tyrosine phosphatase 1B (PTP1B) using fluorescein diphosphate (FDP) as a substrate; Not active; procedure, shortened: as §1
[4] = target: T2, Receptor-type tyrosine-protein phosphatase C (Homo sapiens, UniProt P08575); assay: In vitro inhibitory activity against recombinant human CD45 using fluorescein diphosphate (FDP) as a substrate
T2 sequence (P08575 whole entry): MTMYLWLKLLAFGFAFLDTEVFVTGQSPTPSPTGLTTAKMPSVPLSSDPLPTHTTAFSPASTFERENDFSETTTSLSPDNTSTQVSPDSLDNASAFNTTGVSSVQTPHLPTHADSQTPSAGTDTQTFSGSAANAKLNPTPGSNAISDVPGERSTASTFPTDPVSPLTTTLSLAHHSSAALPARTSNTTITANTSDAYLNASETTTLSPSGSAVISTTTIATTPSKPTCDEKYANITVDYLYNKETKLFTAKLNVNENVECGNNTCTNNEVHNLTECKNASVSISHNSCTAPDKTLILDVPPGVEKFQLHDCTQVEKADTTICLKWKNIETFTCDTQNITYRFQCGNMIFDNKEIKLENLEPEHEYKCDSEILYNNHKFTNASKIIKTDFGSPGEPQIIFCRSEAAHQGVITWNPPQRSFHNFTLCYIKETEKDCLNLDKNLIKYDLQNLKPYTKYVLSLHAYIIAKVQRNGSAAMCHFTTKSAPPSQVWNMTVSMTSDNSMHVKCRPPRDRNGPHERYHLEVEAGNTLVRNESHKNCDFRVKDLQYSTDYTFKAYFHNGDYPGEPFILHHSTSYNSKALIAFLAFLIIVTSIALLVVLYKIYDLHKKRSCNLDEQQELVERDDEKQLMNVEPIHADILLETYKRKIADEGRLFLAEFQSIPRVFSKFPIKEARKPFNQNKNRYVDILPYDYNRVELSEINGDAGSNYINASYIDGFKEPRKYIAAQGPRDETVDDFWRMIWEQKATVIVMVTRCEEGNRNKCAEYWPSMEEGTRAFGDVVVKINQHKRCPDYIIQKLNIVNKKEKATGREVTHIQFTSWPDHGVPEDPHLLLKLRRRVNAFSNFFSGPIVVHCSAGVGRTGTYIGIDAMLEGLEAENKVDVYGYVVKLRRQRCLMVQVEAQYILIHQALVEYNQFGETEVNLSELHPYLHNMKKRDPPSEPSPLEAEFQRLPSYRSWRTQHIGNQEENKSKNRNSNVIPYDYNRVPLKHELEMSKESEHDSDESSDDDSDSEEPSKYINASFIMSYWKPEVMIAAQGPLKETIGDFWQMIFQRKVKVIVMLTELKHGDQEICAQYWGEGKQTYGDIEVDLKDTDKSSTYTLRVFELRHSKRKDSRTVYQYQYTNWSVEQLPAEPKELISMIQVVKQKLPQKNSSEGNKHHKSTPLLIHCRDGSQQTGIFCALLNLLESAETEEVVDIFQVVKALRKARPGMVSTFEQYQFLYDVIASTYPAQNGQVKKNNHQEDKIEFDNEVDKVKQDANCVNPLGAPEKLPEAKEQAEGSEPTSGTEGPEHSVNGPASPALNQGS

[5] = target: T3, M-phase inducer phosphatase 2 (Homo sapiens, UniProt P30305); assay: In vitro inhibitory activity against recombinant human Cdc25B using fluorescein diphosphate (FDP) as a substrate
T3 sequence (P30305 whole entry): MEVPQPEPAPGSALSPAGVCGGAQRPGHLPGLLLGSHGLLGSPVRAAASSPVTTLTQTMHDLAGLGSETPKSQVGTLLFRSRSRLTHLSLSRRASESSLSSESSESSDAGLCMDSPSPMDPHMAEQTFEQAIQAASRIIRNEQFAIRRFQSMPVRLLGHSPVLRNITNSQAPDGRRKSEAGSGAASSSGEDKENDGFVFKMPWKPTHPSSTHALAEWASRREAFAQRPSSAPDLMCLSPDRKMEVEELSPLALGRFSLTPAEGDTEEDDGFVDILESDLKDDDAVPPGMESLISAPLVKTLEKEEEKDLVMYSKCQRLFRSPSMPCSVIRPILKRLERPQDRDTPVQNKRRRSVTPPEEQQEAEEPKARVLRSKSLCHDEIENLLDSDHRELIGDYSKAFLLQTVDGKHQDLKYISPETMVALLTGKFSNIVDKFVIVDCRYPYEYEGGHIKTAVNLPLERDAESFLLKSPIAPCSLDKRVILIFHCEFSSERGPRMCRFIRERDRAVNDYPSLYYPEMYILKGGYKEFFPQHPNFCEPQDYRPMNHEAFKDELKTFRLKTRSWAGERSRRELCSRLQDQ

[6] = target: Receptor-type tyrosine-protein phosphatase F (Homo sapiens, UniProt P10586); assay: In vitro inhibitory activity against recombinant human LAR using fluorescein diphosphate (FDP) as a substrate
[7] = In vitro inhibitory activity against recombinant human PPI using fluorescein diphosphate (FDP) as a substrate
[8] = In vitro inhibitory activity against recombinant […] Yop using fluorescein diphosphate (FDP) as a substrate
[9] = test system: Mus musculus; assay: In vivo test to determine the ability to reduce plasma glucose levels in ob/ob mice at oral dose of 25 mg/kg/day for 5 days; Active; assay type: functional, organism-based

Sequence of Receptor-type tyrosine-protein phosphatase F (P10586 whole entry): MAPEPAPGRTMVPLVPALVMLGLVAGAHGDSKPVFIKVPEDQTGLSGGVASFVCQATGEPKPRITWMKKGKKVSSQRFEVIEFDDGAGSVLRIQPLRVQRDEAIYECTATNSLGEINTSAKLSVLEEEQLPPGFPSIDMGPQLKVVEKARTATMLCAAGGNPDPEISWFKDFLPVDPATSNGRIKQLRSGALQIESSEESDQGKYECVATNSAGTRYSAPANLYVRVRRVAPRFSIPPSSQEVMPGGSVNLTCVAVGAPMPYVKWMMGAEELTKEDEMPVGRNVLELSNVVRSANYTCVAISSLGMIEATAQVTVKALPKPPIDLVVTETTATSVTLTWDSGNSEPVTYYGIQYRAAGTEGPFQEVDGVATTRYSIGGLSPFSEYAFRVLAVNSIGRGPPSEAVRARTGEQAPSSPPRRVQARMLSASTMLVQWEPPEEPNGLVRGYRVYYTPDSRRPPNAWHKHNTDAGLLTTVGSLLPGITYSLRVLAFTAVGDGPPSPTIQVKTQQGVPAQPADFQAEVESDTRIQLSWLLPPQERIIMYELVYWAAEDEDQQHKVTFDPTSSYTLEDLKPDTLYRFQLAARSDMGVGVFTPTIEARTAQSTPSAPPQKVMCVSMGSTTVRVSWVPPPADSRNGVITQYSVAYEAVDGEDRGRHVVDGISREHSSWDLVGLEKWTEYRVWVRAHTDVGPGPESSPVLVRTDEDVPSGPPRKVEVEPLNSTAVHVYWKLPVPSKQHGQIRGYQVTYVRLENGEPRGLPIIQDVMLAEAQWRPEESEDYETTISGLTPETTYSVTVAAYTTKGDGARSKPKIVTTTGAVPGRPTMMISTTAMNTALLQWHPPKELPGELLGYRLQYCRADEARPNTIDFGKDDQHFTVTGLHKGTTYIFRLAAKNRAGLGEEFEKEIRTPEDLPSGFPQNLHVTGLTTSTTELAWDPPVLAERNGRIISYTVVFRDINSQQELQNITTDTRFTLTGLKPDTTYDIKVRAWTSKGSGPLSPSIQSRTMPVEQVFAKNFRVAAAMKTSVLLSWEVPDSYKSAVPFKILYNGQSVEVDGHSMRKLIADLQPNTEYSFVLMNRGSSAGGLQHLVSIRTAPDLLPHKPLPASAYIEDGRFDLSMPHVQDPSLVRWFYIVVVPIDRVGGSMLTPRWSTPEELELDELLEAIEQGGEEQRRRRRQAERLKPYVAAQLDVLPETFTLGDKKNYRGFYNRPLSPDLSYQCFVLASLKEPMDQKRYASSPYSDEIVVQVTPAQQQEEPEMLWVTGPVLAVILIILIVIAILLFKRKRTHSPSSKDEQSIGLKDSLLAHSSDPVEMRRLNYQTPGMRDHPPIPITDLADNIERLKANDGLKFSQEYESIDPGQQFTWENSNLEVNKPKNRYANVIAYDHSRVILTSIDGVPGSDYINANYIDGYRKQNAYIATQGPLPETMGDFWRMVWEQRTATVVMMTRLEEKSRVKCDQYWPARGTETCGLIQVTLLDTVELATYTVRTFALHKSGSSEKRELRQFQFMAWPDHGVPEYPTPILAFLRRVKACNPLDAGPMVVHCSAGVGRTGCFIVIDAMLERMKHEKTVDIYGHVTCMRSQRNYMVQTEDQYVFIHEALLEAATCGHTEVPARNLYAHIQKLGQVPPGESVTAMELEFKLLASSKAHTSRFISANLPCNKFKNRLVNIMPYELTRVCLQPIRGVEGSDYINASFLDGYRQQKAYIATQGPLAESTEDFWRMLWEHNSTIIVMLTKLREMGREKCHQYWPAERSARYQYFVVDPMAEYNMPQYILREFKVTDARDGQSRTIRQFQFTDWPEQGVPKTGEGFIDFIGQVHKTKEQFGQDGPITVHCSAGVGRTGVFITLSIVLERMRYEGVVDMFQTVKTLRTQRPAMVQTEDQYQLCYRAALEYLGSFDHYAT

IC50 [2]: Not Active
Compound: O=C1C=C(N2CCCC2)c2ccccc2C1=O

IC50 [1]: 680 nM
Compound: COC(=O)CCC1=C(c2ccccc2)c2cc(CCC(=O)OC)ccc2C(=O)C1=O

IC50 ([2]; read-out: IC50): 2150 nM
Compound: O=C1C=C(c2cccc3ccccc23)c2ccccc2C1=O

IC50 ([2]; read-out: IC50): 34900 nM
Compound: CN(C1=CC(=O)C(=O)c2ccccc21)c1ccccc1

IC50 [3]: Not Active
Compound: O=C1C=C(c2c(-c3ccccc3)[nH]c3ccccc23)c2ccccc2C1=O

IC50 [1]: 650 nM
Compound: CC(C)(C)OC(=O)COc1ccc(CC2=C(n3ccc4ccccc43)c3ccccc3C(=O)C2=O)cc1
Reduction [9]: Active

IC50 ([2]; read-out: IC50): 4560 nM
Compound: O=C1C=C(c2c[nH]c3cc(C(=O)O)ccc23)c2ccccc2C1=O

IC50 ([2]; read-out: IC50): 5240 nM
Compound: COc1ccc(C2=CC(=O)C(=O)c3ccccc32)cc1

IC50 [1]: 1010 nM
Compound: O=C(O)COc1ccc(CC2=C(n3ccc4ccccc43)c3ccccc3C(=O)C2=O)cc1

IC50 [3]: Not Active
Compound: CCCCCOc1ccc2c(c1)C(c1ccccc1)=CC(=O)C2=O

IC50 ([2]; read-out: IC50): 3000 nM
Compound: O=C1C=C(c2c[nH]c3ccc(C(=O)O)cc23)c2ccccc2C1=O

IC50 ([2]; read-out: IC50): 500 nM
Compound: O=C1C=C(c2cc(F)ccc2F)c2ccccc2C1=O

IC50 [1]: 1540 nM
Compound: O=C(O)COc1ccc(CC2=C(c3ccccc3)c3ccccc3C(=O)C2=O)cc1

IC50 ([2]; read-out: IC50): 5050 nM
Compound: O=C1C=C(c2cc(Cl)ccc2Cl)c2ccccc2C1=O

IC50 [1]: 1010 nM
Compound: CCOC(=O)c1ccc(CCC2=C(c3ccccc3)c3ccccc3C(=O)C2=O)cc1

IC50 ([2]; read-out: IC50): 650 nM
Compound: CCOC(=O)Nc1cccc2c1C(=O)C(=O)C=C2c1ccccc1

IC50 ([2]; read-out: IC50): 1070 nM
Compound: CCOC(=O)COc1ccc(C2=CC(=O)C(=O)c3ccccc32)cc1

IC50 ([2]; read-out: IC50): 4200 nM
Compound: O=C1C=C(C2CCCC2)c2ccccc2C1=O

Further lines, the compound ahead of its results:

Compound: COC(=O)CCc1ccc2c(c1)C(c1ccccc1)=CC(=O)C2=O
IC50 [1]: 330 nM

Compound: CCOC(=O)CCC1=C(n2ccc3ccccc32)c2ccccc2C(=O)C1=O
IC50 [1]: 270 nM

Compound: CC(C)C1=CC(=O)C(=O)c2ccccc21
IC50 ([2]; read-out: IC50): 10100 nM

Compound: COC(=O)CCc1ccc2c(c1)C(n1ccc3ccccc31)=CC(=O)C2=O
IC50 [1]: 920 nM

Compound: O=C1C=C(c2ccccc2O)c2ccccc2C1=O
IC50 ([2]; read-out: IC50): 1600 nM

Compound: CCCCCOc1ccc2c(c1)C(=O)C(=O)C=C2c1ccccc1
IC50 ([2]; read-out: IC50): 920 nM

Compound: CCOC(=O)CCC1=C(c2ccccc2)c2ccccc2C(=O)C1=O
IC50 [1]: 430 nM

Compound: CCN(CC)C(=O)CCC1=C(c2ccccc2)c2ccccc2C(=O)C1=O
IC50 [1]: 610 nM

Compound: O=C(Nc1cccc2c1C(=O)C(=O)C=C2c1ccccc1)OCc1ccccc1
IC50 ([2]; read-out: IC50): 1340 nM

Compound: CCOC(=O)COc1ccccc1C1=CC(=O)C(=O)c2ccccc21
IC50 ([2]; read-out: IC50): 2150 nM

Compound: CC(C)(C)OC(=O)COc1ccc(CC2=C(c3ccccc3)c3ccccc3C(=O)C2=O)cc1
IC50 [1]: 1480 nM

Compound: O=C(Nc1ccc2c(c1)C(=O)C(=O)C=C2c1ccccc1)OCc1ccccc1
IC50 ([2]; read-out: IC50): 2250 nM

Compound: O=C1C=C(c2ccc(-c3ccccc3)cc2)c2ccccc2C1=O
IC50 ([2]; read-out: IC50): 5400 nM

Compound: O=C1C=C(C2CCCCC2)c2ccccc2C1=O
IC50 [4]: 3270 nM
IC50 [5]: 3000 nM
IC50 [6]: 8.99 µM
IC50 [7]: 8.06 µM
IC50 ([2]; read-out: IC50): 320 nM
IC50 [8]: 17.9 µM

Compound: O=C1C=Cc2ccccc2C1=O [1,2-NAPHTHOQUINONE]
IC50 [1]: 24600 nM

Compound: COC1=CC(=O)C(=O)c2ccccc21
IC50 ([2]; read-out: IC50): 29100 nM

Compound: Cc1c(C2=CC(=O)C(=O)c3ccccc32)c2ccccc2n1C
IC50 [3]: Not Active

Compound: CC(C)(C)c1cc(C2=CC(=O)C(=O)c3ccccc32)cc(C(C)(C)C)c1O
IC50 ([2]; read-out: IC50): 5730 nM

Compound: COC(=O)CCC1=C(n2ccc3ccccc32)c2ccc(CCC(=O)OC)cc2C(=O)C1=O
IC50 [1]: 940 nM

Compound: NC1=CC(=O)C(=O)c2ccccc21 [4-AMINO-[1,2]NAPHTHOQUINONE]
IC50 ([2]; read-out: IC50): 24600 nM

Compound: O=C1C=C(c2ccccc2[N+](=O)[O-])c2ccccc2C1=O
IC50 ([2]; read-out: IC50): 1170 nM

Compound: CCCCCOC1=C(c2ccccc2)c2ccccc2C(=O)C1=O
IC50 ([2]; read-out: IC50): 2690 nM

Compound: O=C1C=C(c2c[nH]c3ccccc23)c2ccccc2C1=O
IC50 [4]: 3070 nM
IC50 [5]: 1950 nM
IC50 [6]: 10.2 µM
IC50 [7]: 3.19 µM
IC50 ([2]; read-out: IC50): 1130 nM
IC50 [8]: 25.6 µM

Compound: COC(=O)C(Cc1ccccc1)Oc1ccc2c(c1)C(=O)C(=O)C=C2c1ccccc1 (stereo unspecified)
IC50 ([2]; read-out: IC50): 2540 nM

Compound: O=C1C=C(Cc2ccccc2)c2ccccc2C1=O
IC50 ([2]; read-out: IC50): 1420 nM

Compound: O=C1C=C(n2ccc3ccccc32)c2ccc(OC(Cc3ccccc3)C(=O)O)cc2C1=O (stereo unspecified)
IC50 ([2]; read-out: IC50): 2070 nM

Compound: CCCCCCCCCCC1=CC(=O)C(=O)c2ccccc21
IC50 [3]: Not Active

Compound: O=C1C=C(OCCCO)c2ccccc2C1=O
IC50 ([2]; read-out: IC50): 36500 nM

Compound: O=C1C=C(c2ccccc2)c2ccccc2C1=O
IC50 [4]: 840 nM
IC50 [5]: 9520 nM
IC50 [7]: 8.37 µM
IC50 ([2]; read-out: IC50): 860 nM
IC50 [8]: 21.1 µM

Compound: CCCCCCC1=CC(=O)C(=O)c2ccccc21
IC50 ([2]; read-out: IC50): 3300 nM

Compound: O=C1C=C(S(=O)(=O)O)c2ccccc2C1=O
IC50 ([2]; read-out: IC50): 5290 nM

Compound: CCCCC1=CC(=O)C(=O)c2ccccc21
IC50 [3]: Not Active

Compound: COc1ccc2c(c1)C(=O)C(=O)C=C2c1ccccc1
IC50 ([2]; read-out: IC50): 2040 nM

Compound: COC(=O)c1ccc(C2=CC(=O)C(=O)c3ccccc32)cc1
IC50 [4]: 1650 nM
IC50 [5]: 2130 nM
IC50 ([2]; read-out: IC50): 1540 nM
IC50 [8]: 12 µM

Compound: O=C1C=C(c2ccc(O)cc2)c2ccccc2C1=O
IC50 ([2]; read-out: IC50): 440 nM
